Key:
HA-hSERT = HA-hSERT (Homo sapiens, UniProt P31645); experiment: hSERT photoaffinity labeling in HA-hSERT LLCPK1 cells; assay type: binding
[1] = Reversed-phase HPLC relative lipophilicity; assay type: physicochemical; conditions: C-18 column, 45% MeOH/CH3CN (1:1) and 55% water with Et3N and HOAc, 3.0 mL/min
Summary of the method: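 Waters C-18 Nova-Pak column (8 × 100 mm, 6 μm, radial compression). Organic phase MeOH/CH3CN 1:1 v/v; aqueous phase contained Et3N (2.1% v/v) and HOAc (2.8% v/v). Isocratic 45% organic/55% aqueous at 3.0 mL/min, with one analogue run at 42%/58%. Retention time and k′ recorded for radioiodinated products, matched to nonradioactive standards by coelution.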

hSERT = hSERT (Homo sapiens, UniProt P31645); assay type: cell-based
Chain of hSERT (P31645 whole entry): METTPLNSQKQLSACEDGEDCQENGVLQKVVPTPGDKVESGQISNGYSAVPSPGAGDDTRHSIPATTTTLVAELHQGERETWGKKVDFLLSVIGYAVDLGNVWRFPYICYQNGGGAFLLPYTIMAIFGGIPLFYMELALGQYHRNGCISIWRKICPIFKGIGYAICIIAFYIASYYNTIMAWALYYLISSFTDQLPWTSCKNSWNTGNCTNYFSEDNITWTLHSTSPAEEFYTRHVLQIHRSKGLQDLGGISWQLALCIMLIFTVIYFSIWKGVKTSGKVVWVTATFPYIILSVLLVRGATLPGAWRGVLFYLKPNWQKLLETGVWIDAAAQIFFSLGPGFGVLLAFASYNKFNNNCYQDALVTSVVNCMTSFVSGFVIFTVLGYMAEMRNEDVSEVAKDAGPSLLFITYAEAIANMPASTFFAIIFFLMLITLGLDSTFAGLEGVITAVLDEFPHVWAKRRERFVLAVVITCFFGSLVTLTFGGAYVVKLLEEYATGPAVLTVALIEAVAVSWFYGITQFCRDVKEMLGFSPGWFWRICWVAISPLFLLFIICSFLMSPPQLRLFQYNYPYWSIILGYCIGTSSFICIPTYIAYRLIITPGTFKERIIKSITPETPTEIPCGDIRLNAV

Chain of HA-hSERT (P31645 whole entry): as above

Row | SMILES | Irreversible (covalent) labeling of hSERT upon photoactivation (HA-hSERT) | Capacity factor k′ (relative lipophilicity) [1] | Effect of (S)-citalopram preincubation on irreversible hSERT labeling (in words) (HA-hSERT) | Reduction in WT hSERT affinity compared to (S)-citalopram (hSERT) [fold]
1 | CN(CCC[C@@]1(c2ccc(F)cc2)OCc2cc(C#N)ccc21)CCc1ccc(N=[N+]=[N-])c([125I])c1 [[^125I]15, (S)-1-(3-((4-Azido-3-[^125I]-iodophenethyl)(methyl)amino)propyl)-1-(4-fluorophenyl)-1,3-dihydroisobenzofuran-5-carbonitrile] | covalently label | 18.3 | – | –
2 | CN(C)CCC[C@@]1(c2ccc(F)cc2)OCc2cc(CNC(=O)CCc3ccc(N=[N+]=[N-])c([125I])c3)ccc21 [[^125I]22, (S)-3-(4-Azido-3-[^125I]-iodophenyl)-N-((1-(3-(dimethylamino)propyl)-1-(4-fluorophenyl)-1,3-dihydroisobenzofuran-5-yl)methyl)propanamide] | covalently label | 10.4 | completely eliminated | –
3 | CN(C)CCC[C@@]1(c2ccc(F)cc2)OCc2cc(CNC(=O)c3ccc(N=[N+]=[N-])c([125I])c3)ccc21 [[^125I]26, (S)-4-Azido-N-((1-(3-(dimethylamino)propyl)-1-(4-fluorophenyl)-1,3-dihydroisobenzofuran-5-yl)methyl)-3-[^125I]-iodobenzamide] | covalently label | 10.6 | completely eliminated | –
4 | CN(CCC[C@@]1(c2ccc(F)cc2)OCc2cc(C#N)ccc21)CCc1ccc(N=[N+]=[N-])c(I)c1 [compound 15, (S)-1-(3-((4-Azido-3-iodophenethyl)(methyl)amino)propyl)-1-(4-fluorophenyl)-1,3-dihydroisobenzofuran-5-carbonitrile] | – | – | – | 100
5 | CN(C)CCC[C@@]1(c2ccc(F)cc2)OCc2cc(CNC(=O)CCc3ccc(N=[N+]=[N-])c(I)c3)ccc21 [compound 22, (S)-3-(4-Azido-3-iodophenyl)-N-((1-(3-(dimethylamino)propyl)-1-(4-fluorophenyl)-1,3-dihydroisobenzofuran-5-yl)methyl)propanamide] | – | – | – | 17
6 | CN(C)CCC[C@@]1(c2ccc(F)cc2)OCc2cc(CNC(=O)c3ccc(N=[N+]=[N-])c(I)c3)ccc21 [compound 26, (S)-4-Azido-N-((1-(3-(dimethylamino)propyl)-1-(4-fluorophenyl)-1,3-dihydroisobenzofuran-5-yl)methyl)-3-iodobenzamide] | – | – | – | 11

Source: paper PMC4515784 (Journal of Medicinal Chemistry, 2015)
